Experiments:
[1] = molecular target: T1, Human immunodeficiency virus type 1 protease (Human immunodeficiency virus 1, UniProt Q72874); experiment: Inhibition of HIV1 protease
Procedure, shortened: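 Protease activity read with fluorogenic substrate DABCYL-γ-Abu-Ser-Gln-Asn-Tyr-Pro-Ile-Val-Gln-EDANS in 100 mM sodium acetate, 1 mM EDTA, 1 M NaCl, pH 4.7, 30 °C. Substrate and inhibitor (DMSO, 3% v/v final) preincubated 3 min, then enzyme added (7.5 nM final). Fluorescence (ex 340, em 490 nm) followed 3 min. 8–10 inhibitor concentrations; IC50 fitted to %inhibition = 100[I]0/(IC50+[I]0).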

[2] = molecular target: T1, Human immunodeficiency virus type 1 protease; experiment: Inhibition of dimerization of HIV1 protease
Procedure, shortened: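 Zhang kinetic analysis using the same fluorogenic DABCYL/EDANS substrate assay (pH 4.7 acetate buffer, 30 °C, ex 340/em 490 nm). Initial substrate held constant; at least four protease concentrations (4.7–13.6 nM) tested at several inhibitor concentrations. Dimerization inhibition constant Kid derived from Zhang plots.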

[3] = molecular target: Human immunodeficiency virus type 1 protease (Human immunodeficiency virus 1) (UniProt Q72874); experiment: Inhibition of HIV1 protease at 5.7 uM
Procedure, shortened: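 Fluorogenic assay with DABCYL-γ-Abu-Ser-Gln-Asn-Tyr-Pro-Ile-Val-Gln-EDANS substrate, in 100 mM sodium acetate, 1 mM EDTA and 1 M NaCl at pH 4.7 and 30 °C, with 3% v/v DMSO final. Substrate and inhibitor were preincubated for 3 min. The reaction was started with HIV-1 protease (7.5 nM final). The fluorescence increase (ex 340/em 490 nm) was followed over 3 min and compared with a substrate-only blank to give % inhibition.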

SMILES | IC50 [1] [µM] | Ki [2] [µM] | inhibition [3] [%] | Ki [1] [µM]
COC(=O)[C@@H](NC(=O)[C@H](CC(C)C)NC(=O)[C@@H](NC(=O)CCCOc1ccc2ccc(OCCCC(=O)N[C@@H](CCC(=O)OC(C)(C)C)C(=O)N[C@@H](CC(C)C)C(N)=O)cc2c1)C(C)C)C(C)C | 1.1 | 0.42 | – | –
CC[C@@H](C)[C@H](NC(=O)[C@@H](NC(=O)CCCOc1ccc2ccc(OCCCC(=O)N[C@H](C(=O)N[C@H](C(=O)N[C@H](C(=O)OC)C(C)C)[C@H](C)CC)[C@@H](C)O)nc2c1)[C@@H](C)O)C(=O)N[C@H](C(=O)OC)C(C)C | – | 1.9 | 45 | –
COC(=O)[C@@H](NC(=O)[C@H](CC(C)C)NC(=O)[C@@H](NC(=O)CCCOc1ccc2ccc(OCCCC(=O)N[C@H](C(=O)N[C@@H](CC(C)C)C(=O)N[C@H](C(=O)OC)C(C)C)C(C)C)nc2c1)C(C)C)C(C)C | 1.4 | 0.13 | – | –
CC[C@H](C)[C@H](NC(=O)CCCOc1ccc2ccc(OCCCC(=O)N[C@H](C(=O)N[C@@H](CC(C)C)C(=O)N[C@H](C(=O)OC)C(C)C)C(C)C)cc2n1)C(=O)N[C@H](C(N)=O)[C@@H](C)O | 1.7 | 0.25 | – | 4.3
COC(=O)[C@H](CC(N)=O)NC(=O)[C@H](CC(C)C)NC(=O)[C@@H](NC(=O)CCCOc1ccc2ccc(OCCCC(=O)N[C@H](C(=O)N[C@@H](CC(C)C)C(=O)N[C@H](C(=O)OC)C(C)C)C(C)C)cc2n1)[C@@H](C)O | 5.1 | 0.08 | – | –
CC[C@H](C)[C@H](NC(=O)CCCOc1ccc2ccc(OCCCC(=O)N[C@H](C(=O)N[C@@H](CC(C)C)C(=O)N[C@H](C(=O)OC)C(C)C)C(C)C)cc2n1)C(=O)N[C@H](C(=O)N[C@@H](CC(C)C)C(=O)OC)[C@@H](C)O | 5.3 | 0.4 | – | –
COC(=O)[C@@H](NC(=O)[C@H](CC(C)C)NC(=O)[C@@H](NC(=O)CCCOc1ccc2ccc(OCCCC(=O)N[C@@H](Cc3ccc(O)cc3)C(=O)N[C@@H](CCC(=O)OC(C)(C)C)C(=O)N[C@@H](CC(C)C)C(N)=O)cc2c1)C(C)C)C(C)C | 1.1 | 0.23 | – | –
CC[C@H](C)[C@H](NC(=O)CCCOc1ccc2ccc(OCCCC(=O)N[C@H](C(=O)N[C@@H](CC(C)C)C(=O)N[C@H](C(=O)OC)C(C)C)C(C)C)cc2c1)C(=O)N[C@H](C(N)=O)[C@@H](C)O | 4.3 | 1.5 | – | 6.2
CC[C@H](C)[C@H](NC(=O)[C@H](CCC(N)=O)NC(=O)CCCOc1ccc2ccc(OCCCC(=O)N[C@H](C(=O)N[C@@H](CC(C)C)C(=O)N[C@H](C(=O)OC)C(C)C)C(C)C)cc2c1)C(=O)N[C@H](C(N)=O)[C@@H](C)O | 2.8 | 2.3 | – | –
COC(=O)[C@@H](NC(=O)[C@H](CC(C)C)NC(=O)[C@@H](NC(=O)CCCOc1ccc2ccc(OCCCC(=O)N[C@H](C(=O)N[C@@H](CC(C)C)C(=O)N[C@H](C(=O)OC)C(C)C)C(C)C)cc2c1)C(C)C)C(C)C | 3.5 | 0.56 | – | –
CC[C@H](C)[C@H](NC(=O)[C@H](CCC(N)=O)NC(=O)CCCOc1ccc2ccc(OCCCC(=O)N[C@H](C(=O)N[C@@H](CC(C)C)C(=O)N[C@H](C(=O)OC)C(C)C)C(C)C)cc2n1)C(=O)N[C@H](C(N)=O)[C@@H](C)O | – | – | 30 | –
COC(=O)[C@H](CC(C)C)NC(=O)[C@@H](NC(=O)CCCOc1ccc2ccc(OCCCC(=O)N[C@H](C(=O)N[C@@H](CC(C)C)C(=O)N[C@H](C(=O)OC)C(C)C)C(C)C)cc2c1)[C@@H](C)O | 4 | 1.4 | – | 10.3
COC(=O)[C@@H](NC(=O)[C@H](CC(C)C)NC(=O)[C@@H](NC(=O)CCCOc1ccc2ccc(OCCCC(=O)N[C@@H](CCC(=O)OC(C)(C)C)C(=O)N[C@@H](CC(C)C)C(N)=O)nc2c1)C(C)C)C(C)C | 1.8 | 0.53 | – | –
COC(=O)[C@@H](NC(=O)[C@H](CC(C)C)NC(=O)[C@@H](NC(=O)CCCOc1ccc2ccc(OCCCC(=O)N[C@@H](Cc3ccc(O)cc3)C(=O)N[C@@H](CCC(=O)OC(C)(C)C)C(=O)N[C@@H](CC(C)C)C(N)=O)nc2c1)C(C)C)C(C)C | 1 | 0.41 | – | –
COC(=O)[C@@H](NC(=O)[C@H](CC(C)C)NC(=O)[C@@H](NC(=O)CCCOc1ccc2ccc(OCCCC(=O)N[C@@H](CCC(=O)O)C(=O)N[C@@H](CC(C)C)C(N)=O)nc2c1)C(C)C)C(C)C | – | – | 20 | –
COC(=O)[C@H](CC(C)C)NC(=O)[C@@H](NC(=O)CCCOc1ccc2ccc(OCCCC(=O)N[C@H](C(=O)N[C@@H](CC(C)C)C(=O)N[C@H](C(=O)OC)C(C)C)C(C)C)cc2n1)[C@@H](C)O | 1.4 | 1.5 | – | –
COC(=O)[C@@H](NC(=O)[C@H](CC(C)C)NC(=O)[C@@H](NC(=O)CCCOc1ccc2ccc(OCCCC(=O)N[C@@H](CCC(=O)O)C(=O)N[C@@H](CC(C)C)C(N)=O)cc2c1)C(C)C)C(C)C | 2.8 | 0.9 | – | –

Source: ChEMBL document CHEMBL1149261, “New constrained "molecular tongs" designed to dissociate HIV-1 protease dimer” (J Med Chem, 2004)
